Source: ChEMBL document CHEMBL5653631, “A Potent and Selective ULK1 Inhibitor Suppresses Autophagy and Sensitizes Cancer Cells to Nutrient Stress” (iScience, 2018)

Legend:
[1] = biological target: Serine/threonine-protein kinase tousled-like 2 (Homo sapiens) (UniProt Q86UE8); test: Inhibition of human recombinant TLK2 at 40 nM in presence of ATP by radiometric assay relative to control
[2] = biological target: Cyclin-dependent kinase 4 (Homo sapiens) (UniProt P11802); test: Inhibition of human recombinant CDK4 at 40 nM related to control ULK1
Cyclin-dependent kinase 4 (Homo sapiens), sequence (P11802 whole entry): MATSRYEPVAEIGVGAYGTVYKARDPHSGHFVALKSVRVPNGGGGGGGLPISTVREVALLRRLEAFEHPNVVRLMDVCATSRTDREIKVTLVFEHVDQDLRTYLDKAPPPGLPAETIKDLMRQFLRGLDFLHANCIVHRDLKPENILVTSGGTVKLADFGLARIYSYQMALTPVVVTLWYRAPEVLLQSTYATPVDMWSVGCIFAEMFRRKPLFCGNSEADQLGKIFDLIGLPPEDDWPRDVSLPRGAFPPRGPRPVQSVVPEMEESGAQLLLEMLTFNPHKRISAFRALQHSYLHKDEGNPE

[3] = biological target: Serine/threonine-protein kinase WNK1 (Homo sapiens) (UniProt Q9H4A3); test: Inhibition of human recombinant Wnk1 at 40 nM in presence of ATP by radiometric assay relative to control
Serine/threonine-protein kinase WNK1 (Homo sapiens), sequence (Q9H4A3 whole entry, looked up): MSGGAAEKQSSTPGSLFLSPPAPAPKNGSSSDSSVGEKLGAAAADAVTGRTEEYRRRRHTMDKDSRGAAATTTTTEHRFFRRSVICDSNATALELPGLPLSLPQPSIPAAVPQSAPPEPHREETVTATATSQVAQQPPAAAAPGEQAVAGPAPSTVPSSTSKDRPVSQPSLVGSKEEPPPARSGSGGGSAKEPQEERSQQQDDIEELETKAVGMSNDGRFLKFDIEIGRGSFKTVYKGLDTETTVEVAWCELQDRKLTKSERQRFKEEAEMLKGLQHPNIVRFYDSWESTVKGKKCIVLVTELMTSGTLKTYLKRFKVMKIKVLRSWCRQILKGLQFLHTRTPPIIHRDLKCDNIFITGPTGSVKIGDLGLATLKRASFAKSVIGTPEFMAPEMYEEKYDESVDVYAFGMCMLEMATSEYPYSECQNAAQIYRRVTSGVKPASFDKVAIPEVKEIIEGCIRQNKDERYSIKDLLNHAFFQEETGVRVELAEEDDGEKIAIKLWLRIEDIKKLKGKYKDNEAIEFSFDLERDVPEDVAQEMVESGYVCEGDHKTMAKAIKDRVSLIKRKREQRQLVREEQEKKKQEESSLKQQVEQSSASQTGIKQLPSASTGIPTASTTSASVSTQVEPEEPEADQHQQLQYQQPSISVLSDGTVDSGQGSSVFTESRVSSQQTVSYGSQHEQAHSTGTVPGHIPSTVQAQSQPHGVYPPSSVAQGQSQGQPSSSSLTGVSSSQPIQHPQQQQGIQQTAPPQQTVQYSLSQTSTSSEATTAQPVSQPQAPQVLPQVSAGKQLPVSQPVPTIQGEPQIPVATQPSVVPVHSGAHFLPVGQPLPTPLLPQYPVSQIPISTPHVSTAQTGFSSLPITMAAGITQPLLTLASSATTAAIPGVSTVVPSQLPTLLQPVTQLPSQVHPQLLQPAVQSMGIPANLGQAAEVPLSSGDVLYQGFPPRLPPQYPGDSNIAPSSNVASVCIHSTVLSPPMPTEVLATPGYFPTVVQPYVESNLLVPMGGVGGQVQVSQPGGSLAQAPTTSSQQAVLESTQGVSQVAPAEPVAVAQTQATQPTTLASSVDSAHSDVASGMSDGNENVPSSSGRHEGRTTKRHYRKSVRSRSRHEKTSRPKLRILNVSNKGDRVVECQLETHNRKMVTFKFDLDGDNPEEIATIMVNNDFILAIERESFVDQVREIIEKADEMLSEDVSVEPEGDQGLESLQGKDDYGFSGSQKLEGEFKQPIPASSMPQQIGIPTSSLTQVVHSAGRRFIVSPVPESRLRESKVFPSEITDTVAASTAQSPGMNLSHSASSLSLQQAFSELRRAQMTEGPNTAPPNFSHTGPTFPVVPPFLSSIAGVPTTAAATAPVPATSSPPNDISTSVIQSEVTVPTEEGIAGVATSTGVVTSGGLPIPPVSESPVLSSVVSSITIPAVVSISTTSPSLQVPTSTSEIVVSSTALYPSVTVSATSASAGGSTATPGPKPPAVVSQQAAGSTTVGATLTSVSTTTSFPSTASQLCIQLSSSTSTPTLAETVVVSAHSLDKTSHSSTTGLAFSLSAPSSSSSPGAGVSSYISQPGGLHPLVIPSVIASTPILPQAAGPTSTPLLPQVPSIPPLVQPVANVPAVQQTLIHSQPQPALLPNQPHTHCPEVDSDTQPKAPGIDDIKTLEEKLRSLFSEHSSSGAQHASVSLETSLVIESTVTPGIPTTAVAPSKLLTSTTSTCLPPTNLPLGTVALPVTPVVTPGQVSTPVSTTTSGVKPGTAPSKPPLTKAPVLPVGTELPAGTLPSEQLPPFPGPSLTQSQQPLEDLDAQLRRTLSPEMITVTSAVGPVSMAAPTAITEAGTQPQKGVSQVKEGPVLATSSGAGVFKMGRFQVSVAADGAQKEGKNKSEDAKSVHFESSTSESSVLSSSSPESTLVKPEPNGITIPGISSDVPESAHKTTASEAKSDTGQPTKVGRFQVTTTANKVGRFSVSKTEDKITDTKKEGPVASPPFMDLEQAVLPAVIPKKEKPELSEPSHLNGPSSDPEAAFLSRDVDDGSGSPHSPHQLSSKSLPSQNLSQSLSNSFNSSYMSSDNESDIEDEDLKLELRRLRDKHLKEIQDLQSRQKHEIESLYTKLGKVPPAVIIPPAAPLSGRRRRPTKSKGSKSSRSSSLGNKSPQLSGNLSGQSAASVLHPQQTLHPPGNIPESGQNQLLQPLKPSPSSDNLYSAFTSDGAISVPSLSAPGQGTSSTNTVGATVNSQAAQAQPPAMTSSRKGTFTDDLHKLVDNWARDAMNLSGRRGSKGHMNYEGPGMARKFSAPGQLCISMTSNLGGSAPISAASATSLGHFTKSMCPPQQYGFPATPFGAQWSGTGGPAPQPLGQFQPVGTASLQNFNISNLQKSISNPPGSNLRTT

[4] = biological target: Serine/threonine-protein kinase pim-3 (Homo sapiens) (UniProt Q86V86); test: Inhibition of human recombinant PIM3 at 40 nM in presence of ATP by radiometric assay relative to control
[5] = biological target: T1, Inhibitor of nuclear factor kappa-B kinase subunit alpha (Homo sapiens) (UniProt O15111); test: Inhibition of human recombinant IKKa at 40 nM in presence of ATP by radiometric assay relative to control
T1 sequence (whole entry): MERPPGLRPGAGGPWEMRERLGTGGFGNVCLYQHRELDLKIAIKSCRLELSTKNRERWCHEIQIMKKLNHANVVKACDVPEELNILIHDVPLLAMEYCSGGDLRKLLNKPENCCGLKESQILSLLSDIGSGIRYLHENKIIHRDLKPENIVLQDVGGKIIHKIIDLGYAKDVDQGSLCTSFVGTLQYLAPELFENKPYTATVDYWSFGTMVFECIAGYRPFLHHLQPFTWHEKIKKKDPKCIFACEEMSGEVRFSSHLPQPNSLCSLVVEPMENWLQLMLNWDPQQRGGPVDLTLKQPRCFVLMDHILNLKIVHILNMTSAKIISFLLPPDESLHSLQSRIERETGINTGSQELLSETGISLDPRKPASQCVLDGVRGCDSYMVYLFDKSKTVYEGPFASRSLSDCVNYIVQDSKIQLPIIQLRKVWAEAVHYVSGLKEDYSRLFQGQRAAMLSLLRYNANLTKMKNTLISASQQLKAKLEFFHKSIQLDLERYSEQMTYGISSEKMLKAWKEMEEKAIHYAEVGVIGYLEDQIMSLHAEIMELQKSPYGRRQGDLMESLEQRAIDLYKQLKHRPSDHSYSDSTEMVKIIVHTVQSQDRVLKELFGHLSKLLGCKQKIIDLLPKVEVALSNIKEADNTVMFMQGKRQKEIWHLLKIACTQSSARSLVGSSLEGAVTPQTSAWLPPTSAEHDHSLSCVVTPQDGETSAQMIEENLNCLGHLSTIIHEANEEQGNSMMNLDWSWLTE

[6] = biological target: T2, Mitogen-activated protein kinase kinase kinase kinase 2 (Homo sapiens) (UniProt Q12851); test: Inhibition of human recombinant GCK at 40 nM in presence of ATP by radiometric assay relative to control
T2 sequence (whole entry): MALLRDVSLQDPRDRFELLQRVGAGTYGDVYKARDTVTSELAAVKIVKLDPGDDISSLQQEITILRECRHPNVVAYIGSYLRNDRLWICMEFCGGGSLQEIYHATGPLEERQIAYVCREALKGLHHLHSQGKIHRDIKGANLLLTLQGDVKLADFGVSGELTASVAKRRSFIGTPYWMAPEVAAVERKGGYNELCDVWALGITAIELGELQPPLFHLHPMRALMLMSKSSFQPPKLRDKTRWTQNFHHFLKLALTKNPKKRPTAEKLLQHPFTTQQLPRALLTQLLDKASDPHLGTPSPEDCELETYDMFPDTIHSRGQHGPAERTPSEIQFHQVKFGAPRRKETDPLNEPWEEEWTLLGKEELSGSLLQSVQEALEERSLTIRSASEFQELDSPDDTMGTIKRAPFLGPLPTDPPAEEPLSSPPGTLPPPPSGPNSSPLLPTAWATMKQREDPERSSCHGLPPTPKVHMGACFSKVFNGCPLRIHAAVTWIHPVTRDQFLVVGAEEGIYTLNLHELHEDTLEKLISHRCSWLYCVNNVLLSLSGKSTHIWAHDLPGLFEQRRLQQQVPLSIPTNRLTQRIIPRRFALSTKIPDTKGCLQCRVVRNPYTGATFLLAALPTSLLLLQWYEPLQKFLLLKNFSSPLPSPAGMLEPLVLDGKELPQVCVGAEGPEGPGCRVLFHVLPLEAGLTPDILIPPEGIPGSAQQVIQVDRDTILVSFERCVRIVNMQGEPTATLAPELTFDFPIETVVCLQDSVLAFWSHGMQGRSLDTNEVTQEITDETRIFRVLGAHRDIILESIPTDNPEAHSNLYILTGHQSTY

[7] = biological target: T3, Cytoplasmic tyrosine-protein kinase BMX (Homo sapiens) (UniProt P51813); test: Inhibition of human recombinant BMX at 15 nM in presence of ATP by radiometric assay relative to control
T3 sequence (whole entry): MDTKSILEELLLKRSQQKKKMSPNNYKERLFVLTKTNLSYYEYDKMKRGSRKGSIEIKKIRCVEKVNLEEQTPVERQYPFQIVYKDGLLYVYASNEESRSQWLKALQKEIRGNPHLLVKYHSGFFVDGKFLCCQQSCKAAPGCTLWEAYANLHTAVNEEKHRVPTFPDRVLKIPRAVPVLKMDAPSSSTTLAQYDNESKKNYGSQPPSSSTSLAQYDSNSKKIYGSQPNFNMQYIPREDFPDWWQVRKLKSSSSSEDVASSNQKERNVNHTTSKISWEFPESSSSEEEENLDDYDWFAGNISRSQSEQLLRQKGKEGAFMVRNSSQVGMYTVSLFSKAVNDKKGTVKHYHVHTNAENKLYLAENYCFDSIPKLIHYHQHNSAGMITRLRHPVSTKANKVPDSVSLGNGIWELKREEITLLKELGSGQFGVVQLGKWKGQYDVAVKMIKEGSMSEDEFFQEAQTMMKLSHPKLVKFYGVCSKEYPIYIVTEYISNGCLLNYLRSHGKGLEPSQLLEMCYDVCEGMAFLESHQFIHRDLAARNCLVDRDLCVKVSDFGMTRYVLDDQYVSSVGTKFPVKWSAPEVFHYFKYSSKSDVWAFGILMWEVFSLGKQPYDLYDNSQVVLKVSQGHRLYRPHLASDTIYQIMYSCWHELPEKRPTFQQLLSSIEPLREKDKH
Summary of the method: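 Part of a radiometric in vitro activity panel of 327 recombinant human kinases. Each kinase was tested in duplicate at one inhibitor concentration. Activity remaining was expressed as a percentage of the vehicle control, and percent inhibition was taken as 100 minus that value.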

[8] = biological target: Ephrin type-A receptor 7 (Homo sapiens) (UniProt Q15375); test: Inhibition of human recombinant EphA7 at 15 nM related to control ULK1
Ephrin type-A receptor 7 (Homo sapiens), sequence (Q15375 28-998 limits assumed): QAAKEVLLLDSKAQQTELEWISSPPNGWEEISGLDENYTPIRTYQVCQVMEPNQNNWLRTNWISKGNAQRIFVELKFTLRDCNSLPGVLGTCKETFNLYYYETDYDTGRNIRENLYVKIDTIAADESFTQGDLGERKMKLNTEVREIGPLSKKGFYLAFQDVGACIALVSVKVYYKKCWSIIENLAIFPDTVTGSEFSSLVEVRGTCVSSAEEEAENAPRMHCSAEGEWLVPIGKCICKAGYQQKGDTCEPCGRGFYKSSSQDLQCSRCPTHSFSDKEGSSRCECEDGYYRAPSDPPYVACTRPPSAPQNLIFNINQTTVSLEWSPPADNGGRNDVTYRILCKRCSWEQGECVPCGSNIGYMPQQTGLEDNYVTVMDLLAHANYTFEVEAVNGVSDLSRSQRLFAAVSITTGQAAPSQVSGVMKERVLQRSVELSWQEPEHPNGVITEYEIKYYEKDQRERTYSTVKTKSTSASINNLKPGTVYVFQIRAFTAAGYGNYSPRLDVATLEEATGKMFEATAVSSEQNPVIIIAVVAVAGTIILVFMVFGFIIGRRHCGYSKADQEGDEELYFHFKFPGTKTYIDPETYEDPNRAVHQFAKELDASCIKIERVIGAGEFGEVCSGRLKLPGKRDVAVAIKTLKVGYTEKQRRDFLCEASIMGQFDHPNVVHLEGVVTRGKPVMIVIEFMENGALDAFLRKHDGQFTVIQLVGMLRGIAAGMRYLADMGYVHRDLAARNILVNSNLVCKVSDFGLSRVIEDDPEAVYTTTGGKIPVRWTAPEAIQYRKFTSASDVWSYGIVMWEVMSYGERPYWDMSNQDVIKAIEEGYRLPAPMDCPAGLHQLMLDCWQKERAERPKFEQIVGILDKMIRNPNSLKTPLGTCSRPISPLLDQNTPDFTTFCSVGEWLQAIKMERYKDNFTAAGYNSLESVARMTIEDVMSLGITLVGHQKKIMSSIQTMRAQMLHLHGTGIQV

Serine/threonine-protein kinase tousled-like 2 (Homo sapiens), sequence (Q86UE8 whole entry, looked up): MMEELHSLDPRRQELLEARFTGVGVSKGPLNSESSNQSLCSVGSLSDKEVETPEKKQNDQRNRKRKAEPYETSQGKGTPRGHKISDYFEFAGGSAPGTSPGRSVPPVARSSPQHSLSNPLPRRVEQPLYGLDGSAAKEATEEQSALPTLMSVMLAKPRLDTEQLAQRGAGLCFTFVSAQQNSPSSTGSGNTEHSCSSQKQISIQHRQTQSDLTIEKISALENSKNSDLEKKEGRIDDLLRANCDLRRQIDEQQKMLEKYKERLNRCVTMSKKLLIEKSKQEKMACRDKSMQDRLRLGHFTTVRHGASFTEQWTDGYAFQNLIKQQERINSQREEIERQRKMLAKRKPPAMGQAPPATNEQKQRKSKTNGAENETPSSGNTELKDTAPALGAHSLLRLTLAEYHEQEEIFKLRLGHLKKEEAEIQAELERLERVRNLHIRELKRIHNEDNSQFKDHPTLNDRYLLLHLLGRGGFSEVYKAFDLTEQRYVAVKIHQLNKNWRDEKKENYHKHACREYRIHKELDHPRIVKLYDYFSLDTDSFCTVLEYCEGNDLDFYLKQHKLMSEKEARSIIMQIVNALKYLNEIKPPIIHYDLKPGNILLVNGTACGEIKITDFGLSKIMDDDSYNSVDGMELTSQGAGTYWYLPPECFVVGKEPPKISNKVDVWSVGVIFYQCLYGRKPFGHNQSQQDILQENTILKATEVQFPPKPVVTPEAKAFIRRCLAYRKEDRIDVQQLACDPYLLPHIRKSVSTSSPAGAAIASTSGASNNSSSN

SMILES	inhibition [1] [%]	fold change (FC) [2]	inhibition [3] [%]	inhibition [4] [%]	inhibition [5] [%]	inhibition [6] [%]	inhibition [7] [%]	fold change (FC) [8]
O=C(N[C@@H](C1CC1)C(F)(F)F)c1cc(-c2cnn3cc(-c4ccc(F)cc4)cnc23)cs1	0	0	12	0	0	0		
CC(C)[C@H](NC(=O)c1cc(-c2cnn3cc(-c4ccc(OCCN5CCCCC5)cc4)cnc23)cs1)C(F)(F)F							6	0
